Activity calls are given as the source filed them. No cut-off for these calls is given here.
How the values were obtained:
[1] = Cytotoxicity against human SH-SY5Y cells at 5 to 100 uM by MTT assay; format: cell-based
[2] = molecular target: c-Jun N-terminal kinase, JNK (Homo sapiens) (UniProt P45983+P53779+P45984); assay: Inhibition of H2O2-induced JNK phosphorylation in human SH-SY5Y cells at 50 uM incubated for 4 hrs prior to H2O2 induction measured after 12 hrs by Western blotting analysis; format: cell-based
In short: (§1)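 SH-SY5Y cells pretreated 4 h with 50 µM test agent, then stimulated with 100 µM H2O2 for the indicated periods before harvest. Phosphorylated Akt, JNK, ERK and p38 detected by Western blot, normalised to the corresponding total protein as loading control.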

[3] = molecular target: MAP kinase p38 (Homo sapiens) (UniProt O15264+Q15759+Q16539+P53778); assay: Inhibition of H2O2-induced p38 phosphorylation in human SH-SY5Y cells at 50 uM incubated for 4 hrs prior to H2O2 induction measured after 12 hrs by Western blotting analysis; format: cell-based; in short: as §1
[4] = tested on: SH-SY5Y; assay: Inhibition of H2O2-induced AKT phosphorylation in human SH-SY5Y cells at 50 uM incubated for 4 hrs prior to H2O2 induction measured after 12 hrs by Western blotting analysis; format: cell-based; in short: as §1
[5] = Neuroprotective activity in human SH-SY5Y cells assessed as reduction of H2O2-induced apoptosis at 5 mM after 24 hrs by MTT assay relative to N-acetyl-cysteine; format: functional, cell-based; parameters: scale not given: the % may be the effect or the level left
[6] = Neuroprotective activity in H2O2-stimulated human SH-SY5Y cells assessed as downregulation of Bcl2 expression incubated for 4 hrs prior to H2O2 challenge measured after 12 hrs by Western blotting analysis; format: functional, cell-based; conditions: in the assay text read “upregulation of Bcl2 expression” for “downregulation of Bcl2 expression”
In short: (§2)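 SH-SY5Y cells pretreated 4 h with test agent (5, 25, 50 µM) or NAC (5 mM), then exposed to 100 µM H2O2 for 12 h. Bcl-2 and Bax quantified by Western blot densitometry against GAPDH. Mean ± SEM of at least three independent experiments, each in duplicate.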

[7] = Neuroprotective activity in human SH-SY5Y cells assessed as reduction of H2O2-induced apoptosis at 25 uM after 24 hrs by MTT assay relative to control; format: functional, cell-based; parameters: scale not given: the % may be the effect or the level left
[8] = Neuroprotective activity in H2O2-stimulated human SH-SY5Y cells assessed as upregulation of Bax expression incubated for 4 hrs prior to H2O2 challenge measured after 12 hrs by Western blotting analysis; format: functional, cell-based; conditions: in the assay text read “downregulation of Bax expression” for “upregulation of Bax expression”; in short: as §2
[9] = tested on: SH-SY5Y; assay: Inhibition of H2O2-induced ERK phosphorylation in human SH-SY5Y cells at 50 uM incubated for 4 hrs prior to H2O2 induction measured after 12 hrs by Western blotting analysis; format: cell-based; in short: as §1
[10] = Neuroprotective activity in human SH-SY5Y cells assessed as reduction of H2O2-induced apoptosis at 50 uM after 24 hrs by MTT assay relative to control; format: functional, cell-based; parameters: scale not given: the % may be the effect or the level left
[11] = Neuroprotective activity in human SH-SY5Y cells assessed as reduction of H2O2-induced apoptosis at 5 uM after 24 hrs by MTT assay relative to control; format: functional, cell-based; parameters: scale not given: the % may be the effect or the level left
[12] = Neuroprotective activity in H2O2-stimulated human SH-SY5Y cells assessed as downregulation of Bcl2 expression at 5 mM incubated for 4 hrs prior to H2O2 challenge measured after 12 hrs by Western blotting analysis; format: functional, cell-based; conditions: in the assay text read “upregulation of Bcl2 expression” for “downregulation of Bcl2 expression”; in short: as §2
[13] = Neuroprotective activity in H2O2-stimulated human SH-SY5Y cells assessed as upregulation of Bax expression at 5 mM incubated for 4 hrs prior to H2O2 challenge measured after 12 hrs by Western blotting analysis; format: functional, cell-based; conditions: in the assay text read “downregulation of Bax expression” for “upregulation of Bax expression”; in short: as §2

| SMILES | Activity [1] | inhibition [2] | inhibition [3] | inhibition [4] | Activity [5] [%] | Activity [6] | Activity [7] [%] | Activity [8] | inhibition [9] | Activity [10] [%] | Activity [11] [%] | Activity [12] | Activity [13] |
| --- | --- | --- | --- | --- | --- | --- | --- | --- | --- | --- | --- | --- | --- |
| N=C(NCCS)NCCCN | Non-toxic | Active | inactive | Active | 82.4 | Dose-dependent effect | 84.3 | Dose-dependent effect | inactive | 96.5 | 77.3 | – | – |
| N=C(NCCN)NCCS | Non-toxic | – | – | – | 76.4 | – | 75.4 | – | – | 79.2 | 66.3 | – | – |
| COc1cc(OC)cc(C(=O)OCCCCNC(=N)NCCS)c1 | Non-toxic | – | – | – | 88.8 | – | 63.5 | – | – | 66.1 | 62.1 | – | – |
| CC(O)CNC(=N)NCCS (configuration not stated) | Non-toxic | – | – | – | 88.8 | – | 67.3 | – | – | 65.5 | 77.1 | – | – |
| N=C(NCCS)NCCCCCO | Non-toxic | – | – | – | 76.4 | – | 80.6 | – | – | 82.8 | 60 | – | – |
| COc1cc(C(=O)OC2CCC(NC(=N)NCCS)CC2)cc(OC)c1O (configuration not stated) | Non-toxic | – | – | – | 88.8 | – | 67.2 | – | – | 65.9 | 76.4 | – | – |
| N=C(NCCS)NCCCO | Non-toxic | – | – | – | 76.4 | – | 81 | – | – | 82.1 | 67.2 | – | – |
| CC(=O)N[C@@H](CS)C(=O)O | – | – | – | – | – | – | – | – | – | – | – | Active | Active |
| COc1cc(C(=O)OCCCNC(=N)NCCS)cc(OC)c1O | Non-toxic | – | – | – | 76.4 | – | 83.3 | – | – | 93.3 | 78.8 | – | – |
| COc1cc(C(=O)OCCCCNC(=N)N)cc(OC)c1O | – | – | – | – | 82.4 | – | 38.5 | – | – | 46 | 76.7 | – | – |
| COc1cc(C(=O)OCCCCNC(=N)NCCS)cc(OC)c1O | Non-toxic | – | – | – | 88.8 | – | 66.4 | – | – | 60.4 | 60.7 | – | – |
| CCC(O)CNC(=N)NCCS (configuration not stated) | Non-toxic | – | – | – | 88.8 | – | 77.1 | – | – | 71.1 | 75.8 | – | – |
| N=C(NCCO)NCCS | Non-toxic | – | – | – | 76.4 | – | 59.6 | – | – | 65.1 | 56.4 | – | – |
| COc1cc(C(=O)OCCCCCCNC(=N)NCCS)cc(OC)c1O | Non-toxic | – | – | – | 88.8 | – | 80.6 | – | – | 73.8 | 78.5 | – | – |
| COc1ccc(C(=O)OCCCCNC(=N)NCCS)cc1 | Non-toxic | – | – | – | 82.4 | – | 37.5 | – | – | 48.6 | 42.4 | – | – |
| CC(CO)NC(=N)NCCS (configuration not stated) | Non-toxic | – | – | – | 88.8 | – | 67.2 | – | – | 80 | 59.9 | – | – |
| N=C(NCCS)NC1CCC(O)CC1 (configuration not stated) | Non-toxic | – | – | – | 82.4 | – | 38.6 | – | – | 30.4 | 31.6 | – | – |
| COc1cc(C(=O)OCCCCNC(=N)NCCS)cc(OC)c1OC | Non-toxic | – | – | – | 82.4 | – | 49.4 | – | – | 49.1 | 32.5 | – | – |
| N=C(NCCS)NCCCCO | Non-toxic | – | – | – | 82.4 | – | 63.5 | – | – | 70.2 | 68 | – | – |
| N=C(NCCS)NCCCCCCO | Non-toxic | – | – | – | 82.4 | – | 55.5 | – | – | 52.9 | 72.4 | – | – |
| COc1cc(C(=O)OCCCCCNC(=N)NCCS)cc(OC)c1O | Non-toxic | – | – | – | 76.4 | – | 59.9 | – | – | 65.9 | 53.9 | – | – |
